CHT block – inhibitors of human choline transporter CHT; Q9GZV3; CHT-expressing cells, membrane potential dye, choline response; active compounds read low; B-score at 10 µM; 0.86% of 310,000 active; AID 488975;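 active = B-score over 3 SD under the library average, and starting fluorescence ratio not unusually high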;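 also: choline stimulus applied at its EC90 after an EC20 pre-addition; B-score computed on integrated fluorescence ratio after choline addition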
Target sequence (Q9GZV3 whole entry, looked up): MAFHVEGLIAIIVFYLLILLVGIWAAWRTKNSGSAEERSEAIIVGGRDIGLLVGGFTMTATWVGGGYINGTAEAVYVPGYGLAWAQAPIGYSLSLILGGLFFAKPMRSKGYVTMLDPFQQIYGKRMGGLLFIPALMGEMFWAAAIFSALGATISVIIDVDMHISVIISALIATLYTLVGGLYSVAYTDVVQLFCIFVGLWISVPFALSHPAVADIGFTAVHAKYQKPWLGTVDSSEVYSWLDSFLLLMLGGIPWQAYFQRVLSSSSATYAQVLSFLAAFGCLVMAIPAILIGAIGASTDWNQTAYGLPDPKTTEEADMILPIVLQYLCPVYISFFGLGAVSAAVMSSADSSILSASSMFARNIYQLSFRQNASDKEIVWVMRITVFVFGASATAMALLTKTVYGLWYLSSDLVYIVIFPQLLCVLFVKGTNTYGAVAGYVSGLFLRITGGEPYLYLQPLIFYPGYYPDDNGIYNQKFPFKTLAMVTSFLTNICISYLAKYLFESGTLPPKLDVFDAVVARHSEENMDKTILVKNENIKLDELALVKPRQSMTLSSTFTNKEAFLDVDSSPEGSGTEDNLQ
NR2E3 ag-1 – agonists of human nuclear receptor NR2E3 | Q9Y5X4 | GST-NR2E3/biotin-RetCOR TR-FRET, 1536-well | inhibition of corepressor binding, % at 4.78 µM | 0.12% of 320,000 active;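 active = percent inhibition above the cutoff of mean plus 3 SD of all tested compounds, set per screening campaign, cut at about 20% in these data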;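 also: 0% = DMSO wells and 100% = biotin wells as full block of FRET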
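Assay system: NR2E3–RetCOR corepressor complex. Quantity: 1.35 nM GST-NR2E3. Buffer or medium: pH 7.5 Tris-based buffer. Reagent: biotinylated RetCOR corepressor at 7 nM final. Schedule: 5 h at 4 °C. Detection: TR-FRET, emission read at 617 and 671 nm. Replicates: one well per compound, singlicate testing.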
GalR3 antag – antagonists of human GalR3. HEK293 GalR3-CNG cAMP membrane potential fluorescence; galR3 body fused to GalR1 C-terminus. inhibition, % at 3 µM. 0.44% of 360,000 active. AID 651719;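 active = inhibition above the screen-wide average plus 3 SD, cut at about 13% in these data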;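 also: forskolin and galanin both at EC90 stimulate the cells; cAMP rise reported by CNG channel membrane potential dye signal; 0% = forskolin plus galanin with DMSO and 100% = forskolin alone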
NR2E3 ag-2 – activates human NR2E3 receptor. Q9Y5X4. CHO-S Gal4-NCOR/VP16-NR2E3 two-hybrid, luciferase. inhibition of corepressor binding, % at 3.98 µM. 0.35% of 360,000 active. AID 602229;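 active = inhibition above the mean of all tested compounds plus 3 SD, cut at about 70% in these data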;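 also: 0% = DMSO with NR2E3 transfected cells and 100% = cells lacking NR2E3 construct; higher means lower luciferase signal from less NR2E3 corepressor binding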
CHT PAM – allosteric activators of human choline transporter CHT; 0.49% of 310,000 active; B-score at 10 µM; CHT-expressing cells, membrane potential dye, choline EC20; active compounds read high; LV-AA mutant CHT in HEK293 cells; AID 488977; Q9GZV3;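 active = initial fluorescence not abnormally high and integrated response B-score, plate-corrected, over 3 SD above library mean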
COUP-TFII inh – inhibitors of human COUP-TFII (NR2F2); 0.7% of 370,000 active; inhibition, % at 8.6 µM; AID 686940; HEK293T NGFI-A luciferase reporter, luminescence;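 active = inhibition above a per-plate cutoff, mean inhibition of test wells between control levels plus 3 SD, cut at about 38% in these data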;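 also: cells cotransfected with COUP-TFII expression vector driving the NGFI-A reporter; 0% = median of COUP-TF2 test wells and 100% = reporter-only cells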
NR2E3 agonist cf – confirmation of human NR2E3 nuclear receptor agonists; shares compounds with NR2E3 ag-1; cell-free NR2E3 corepressor release, TR-FRET, 5 h; activation (reported as inhibition), % at 3.98 µM; 39% of 360 active; AID 2379; in the data active = activation above about 20%
PPARg-NCOR2 ag – PPARg-NCOR2 interaction agonism, NR2E3 counter-screen; inhibition, % at 3.98 µM; TR-FRET PPARg-NCOR2 coregulator interaction, biochemical; 45% of 360 active; shares compounds with NR2E3 ag-1; in the data active = inhibition above about 20%;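 also: 0% = DMSO vehicle and 100% = wells without protein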
The depositor's hits bear a star; i = inactive; / = no result given. Most compounds without a hit are left out; they make up all but 2.3% or so of the library.

SMILES	CHT block	NR2E3 ag-1	GalR3 antag	NR2E3 ag-2	CHT PAM	COUP-TFII inh	NR2E3 agonist cf	PPARg-NCOR2 ag
Cc1cccc(NC(=O)CSc2ncnc3c2oc2ccccc23)c1	i	60.3*	4.0	5.1	i	-6.1	66.2*	71.8*
COc1ccc(-c2noc(CCCC(=O)N3CCN(c4cc(C)ccc4C)CC3)n2)cc1	/	/	-9.1	-67.7	/	-18.1	/	/
COc1cc(Br)c(C(=O)c2nccc3cc(OC)c(OC)cc23)cc1OC	i	27.9*	-1.8	-36.2	i	18.5	24.0*	9.2
O=C(O)c1cc(-c2ccc3c(c2)OCO3)nc2ccc(Br)cc12	i	37.7*	-3.9	-42.5	i	-11.0	44.4*	55.4*
CC(C)CCN(C)C1CCN(C(=O)Nc2ccc(Cl)cc2)CC1	/	/	/	/	/	-9.8	/	/
Cc1ccc(C(=O)C2=C(O)C(=O)N(Cc3cccnc3)C2c2cccc(Oc3ccccc3)c2)o1 (stereo not given)	i	51.8*	0.7	/	i	-6.5	45.4*	41.4*
Cc1c(F)cccc1NC(=O)CCCCCC1NC(=O)NC1C (stereo not given)	i	97.3*	-1.9	-6.3	i	-0.6	88.7*	92.2*
CCN(CC)C(=O)CC[C@@H]1CC[C@]2(CCCN(Cc3ccccn3)C2)O1	/	/	/	/	/	6.4	/	/
Cc1cccc(-c2nnc(SCC(=O)Nc3cccc4ccccc34)n2Cc2ccco2)c1	/	/	/	/	/	26.1	/	/
CSc1nc(-c2ccccc2)c(C#N)c(=O)[nH]1	i	22.0*	-5.0	-29.1	i	-1.3	21.5*	24.7*
COc1cc(/C=C(/C(=O)O)c2ccc(-c3ccccc3)cc2)cc(OC)c1OC	i	5.3	-8.5	-61.8	i	-0.5	/	/
COC(=O)[C@]12C[C@H](CC(=O)NCC3CCCCC3)C(=O)N(Cc3cccc4ccccc34)C1=C[C@H](COCc1ccccc1)O[C@@H]2C	/	/	/	/	/	4.3	/	/
CCCC[n+]1c(C)sc2cc(OC)ccc21	i	-1.7	-7.5	-6.7	i	-6.5	/	/
O=C(CSc1nc2ccc(Cl)cc2[nH]1)Nc1ccc2c(c1)CCC2	i	32.3*	-2.0	-18.0	i	-4.3	-6.1	-4.6
O=C(Nc1nnc(Cc2ccccc2)s1)c1cccs1	i	27.0*	-5.1	-29.8	i	-3.1	-2.0	4.2
CCCOc1ccc(C2C(C(=O)c3ccc(C)o3)=C(O)C(=O)N2Cc2ccco2)cc1OCC (stereo not given)	i	23.7*	-1.3	-5.2	i	-0.2	6.2	6.2
O=S1(=O)c2ccc(N3CCCC3)cc2Oc2ccccc2CN1Cc1cn(Cc2ccccc2C(F)(F)F)nn1	/	/	/	/	/	-11.0	/	/
CN(Cc1ccccc1)S(=O)(=O)c1cccc(C(=O)OCc2ccc(Oc3ccccc3)cc2)c1	/	/	/	/	/	4.2	/	/
COc1ccc(C(=O)Nc2nnc(Cc3ccccc3)s2)c(OC)c1	i	47.4*	-3.6	-36.6	i	-2.7	-8.8	11.7
C(=Cc1cccnc1)c1ccncc1	/	/	-5.1	0.9	/	6.2	/	/
CCN1CCN(c2ncnc3c2cnn3-c2ccccc2)CC1	i	-2.0	-0.1	-33.0	i	-38.2	/	/
COc1ccc(Cn2c(-c3ccc(OC)cc3)nc3c(c(=O)c4ccccc4n3C)c2=O)cc1	i	41.2*	/	/	i	/	28.9*	20.4*

High-throughput results deposited in PubChem by several laboratories.
